Laboratory results: ChEMBL document CHEMBL1155099, “Natural products in parallel synthesis: triazole libraries of nonactic acid” (2008)
Activity calls are given as the source filed them.

Legend:
Format in all cases: functional, organism-based
Candida albicans = experiment: Antifungal activity against Candida albicans at 1 mM by almar blue dye reduction assay
In short: (§1)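 Single-point primary screen at 1 mM using Alamar Blue dye reduction as the growth read-out.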

Saccharomyces cerevisiae = experiment: Antifungal activity against Saccharomyces cerevisiae at 1 mM by almar blue dye reduction assay; in short: as §1
Pseudomonas aeruginosa = experiment: Antibacterial activity against Pseudomonas aeruginosa at 1 mM by almar blue dye reduction assay; in short: as §1
Bacillus cereus = experiment: Antibacterial activity against Bacillus cereus at 1 mM by almar blue dye reduction assay; in short: as §1
Cryptococcus neoformans = experiment: Antifungal activity against Cryptococcus neoformans at 1 mM by almar blue dye reduction assay; in short: as §1
Staphylococcus aureus = experiment: Antibacterial activity against Staphylococcus aureus at 1 mM by almar blue dye reduction assay; in short: as §1
Bacillus anthracis = experiment: Antibacterial activity against Bacillus anthracis at 1mM by almar blue dye reduction assay
Bacillus subtilis = experiment: Antibacterial activity against Bacillus subtilis at 1 mM by almar blue dye reduction assay; in short: as §1
Escherichia coli = experiment: Antibacterial activity against Escherichia coli at 1 mM by almar blue dye reduction assay; in short: as §1

Measured: Activity

C[C@H](C[C@@H]1CC[C@H]([C@@H](C)C(=O)N2CCN(CC3CCCO3)CC2)O1)n1cc(C#CCN(C)C)nn1 (some centres not stated)
inactive: all assays above

C[C@H](C[C@@H]1CC[C@H]([C@@H](C)C(=O)N2CCCC2)O1)n1cc(C#CCC2CCCC2)nn1
inactive: all assays above

CC(C)NC(=O)[C@H](C)[C@H]1CC[C@@H](C[C@@H](C)n2cc(C#Cc3ccc(Oc4ccccc4)cc3)nn2)O1
inactive: all assays above

C[C@H](C[C@@H]1CC[C@H]([C@@H](C)C(=O)N(C)Cc2ccccc2)O1)n1cc(C#CC2=CCCCC2)nn1
inactive: all assays above

CCN(CC)C(=O)[C@H](C)[C@H]1CC[C@@H](C[C@@H](C)n2cc(C#Cc3ccc(Oc4ccccc4)cc3)nn2)O1
inactive: all assays above

C[C@H](C[C@@H]1CC[C@H]([C@@H](C)C(=O)N2CCN(CC3CCCO3)CC2)O1)n1cc(C#CCOc2ccc(Br)cc2)nn1 (some centres not stated)
inactive: all assays above

CCCCN(CC#Cc1cn([C@H](C)C[C@@H]2CC[C@H]([C@@H](C)C(=O)N(CC)CC)O2)nn1)CCCC
inactive: all assays above

CC(C)NC(=O)[C@H](C)[C@H]1CC[C@@H](C[C@@H](C)n2cc(C#CCOc3ccc(C(F)(F)F)cc3)nn2)O1
inactive: all assays above

C[C@H](C[C@@H]1CC[C@H]([C@@H](C)C(=O)N(C)Cc2ccccc2)O1)n1cc(C#Cc2ccccc2[N+](=O)[O-])nn1
inactive: all assays above

CC(C)NC(=O)[C@H](C)[C@H]1CC[C@@H](C[C@@H](C)n2cc(C#CCN(C)C)nn2)O1
inactive: all assays above

CC(C)NC(=O)[C@H](C)[C@H]1CC[C@@H](C[C@@H](C)n2cc(C#CCN(C)CCc3ccccc3)nn2)O1
inactive: all assays above

COc1ccc(OCC#Cc2cn([C@H](C)C[C@@H]3CC[C@H]([C@@H](C)C(=O)N4CCCC4)O3)nn2)cc1
inactive: all assays above

Cc1cccc(NC(=O)NCC#Cc2cn([C@H](C)CC3CCC([C@@H](C)C(=O)NC(C)C)O3)nn2)c1 (single isomer, unassigned)
inactive: all assays above
